# System: Escherichia coli
# Test: Antimicrobial activity against Escherichia coli ATCC 25922
# Format: functional
# Method in brief: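 Broth microdilution in trypticase soy broth; 2-fold serial dilutions giving final 512 to 1 µg/mL. Inoculum E. coli ATCC 25922 in TSB, final […] as printed. Incubated 37 °C for 24 h in plate reader, OD600 read every 20 min. MIC taken as lowest concentration preventing growth at 24 h.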
row,SMILES,MIC
1,CC(=O)NCCC(=O)N(CCC(=O)N(CCCCN)CCC(=O)NCCC(=O)N(CCC(=O)N(CCCCN)CCC(=O)N[C@@H](CCCCN)C(N)=O)CC(C)C)CC(C)C,> 512 µg/mL
2,CC(=O)N(CCC(=O)N(CCN)CCC(=O)N(CCN)CCC(=O)N(CCC(=O)N(CCN)CCC(=O)N(CCN)CCC(=O)N[C@@H](CCCCN)C(N)=O)CC(C)C)CC(C)C,> 512 µg/mL
3,CC(=O)N(CCC(=O)N(CCCN(C)C)CCC(=O)N(CCC(=O)N(CCC(=O)N(CCCN(C)C)CCC(=O)N(CCC(=O)N(CCC(=O)N(CCCN(C)C)CCC(=O)N(CCC(=O)N[C@@H](CCCCN)C(N)=O)CC(C)C)Cc1ccccc1)CC(C)C)Cc1ccccc1)CC(C)C)Cc1ccccc1,128 µg/mL
4,CC(=O)N(CCC(=O)N(CCCN(C)C)CCC(=O)N(CCC(=O)N(CCC(=O)N(CCCN(C)C)CCC(=O)N(CCC(=O)N(CCC(=O)N(CCCN(C)C)CCC(=O)N(CCC(=O)N(CCC(=O)N(CCCN(C)C)CCC(=O)N(CCC(=O)N(CCC(=O)N(CCCN(C)C)CCC(=O)N(CCC(=O)N(CCC(=O)N(CCCN(C)C)CCC(=O)N(CCC(=O)N[C@@H](CCCCN)C(N)=O)CC(C)C)Cc1ccccc1)CC(C)C)Cc1ccccc1)CC(C)C)Cc1ccccc1)CC(C)C)Cc1ccccc1)CC(C)C)Cc1ccccc1)CC(C)C)Cc1ccccc1,128 µg/mL
5,CC(=O)NCCC(=O)N(CCC(=O)N(CCN)CCC(=O)NCCC(=O)N(CCC(=O)N(CCN)CCC(=O)NCCC(=O)N(CCC(=O)N(CCN)CCC(=O)NCCC(=O)N(CCC(=O)N(CCN)CCC(=O)NCCC(=O)N(CCC(=O)N(CCN)CCC(=O)NCCC(=O)N(CCC(=O)N(CCN)CCC(=O)NCCC(=O)N(CCC(=O)N(CCN)CCC(=O)N[C@@H](CCCCN)C(N)=O)CC(C)C)CC(C)C)CC(C)C)CC(C)C)CC(C)C)CC(C)C)CC(C)C,128 µg/mL
6,CC(=O)N(CCC(=O)N(CCC(=O)N(CCN)CCC(=O)N(CCC(=O)N(CCC(=O)N(CCN)CCC(=O)N(CCC(=O)N(CCC(=O)N(CCN)CCC(=O)N(CCC(=O)N(CCC(=O)N(CCN)CCC(=O)N[C@@H](CCCCN)C(N)=O)CC(C)C)CC(C)C)CC(C)C)CC(C)C)CC(C)C)CC(C)C)CC(C)C)CC(C)C,256 µg/mL
7,CC(=O)NCCC(=O)N(CCC(=O)N(CCCN(C)C)CCC(=O)NCCC(=O)N(CCC(=O)N(CCCN(C)C)CCC(=O)NCCC(=O)N(CCC(=O)N(CCCN(C)C)CCC(=O)NCCC(=O)N(CCC(=O)N(CCCN(C)C)CCC(=O)NCCC(=O)N(CCC(=O)N(CCCN(C)C)CCC(=O)NCCC(=O)N(CCC(=O)N(CCCN(C)C)CCC(=O)NCCC(=O)N(CCC(=O)N(CCCN(C)C)CCC(=O)NCCC(=O)N(CCC(=O)N(CCCN(C)C)CCC(=O)N[C@@H](CCCCN)C(N)=O)CC(C)C)CC(C)C)CC(C)C)CC(C)C)CC(C)C)CC(C)C)CC(C)C)CC(C)C,> 512 µg/mL
8,CC(=O)N(CCC(=O)N(CCCN(C)C)CCC(=O)N(CCC(=O)N(CCC(=O)N(CCCN(C)C)CCC(=O)N(CCC(=O)N(CCC(=O)N(CCCN(C)C)CCC(=O)N(CCC(=O)N(CCC(=O)N(CCCN(C)C)CCC(=O)N(CCC(=O)N(CCC(=O)N(CCCN(C)C)CCC(=O)N(CCC(=O)N[C@@H](CCCCN)C(N)=O)CC(C)C)Cc1ccccc1)CC(C)C)Cc1ccccc1)CC(C)C)Cc1ccccc1)CC(C)C)Cc1ccccc1)CC(C)C)Cc1ccccc1,128 µg/mL
9,CC(=O)N(CCC(=O)N(CCC(=O)N(CCN)CCC(=O)N(CCC(=O)N(CCC(=O)N(CCN)CCC(=O)N(CCC(=O)N(CCC(=O)N(CCN)CCC(=O)N(CCC(=O)N(CCC(=O)N(CCN)CCC(=O)N(CCC(=O)N(CCC(=O)N(CCN)CCC(=O)N[C@@H](CCCCN)C(N)=O)CC(C)C)CC(C)C)CC(C)C)CC(C)C)CC(C)C)CC(C)C)CC(C)C)CC(C)C)CC(C)C)CC(C)C,256 µg/mL
10,CC(=O)N(CCC(=O)N(CCC(=O)N(CCCN(C)C)CCC(=O)N(CCC(=O)N(CCC(=O)N(CCCN(C)C)CCC(=O)N(CCC(=O)N(CCC(=O)N(CCCN(C)C)CCC(=O)N[C@@H](CCCCN)C(N)=O)CC(C)C)Cc1ccccc1)CC(C)C)Cc1ccccc1)CC(C)C)Cc1ccccc1,512 µg/mL
11,CC(=O)NCCC(=O)N(CCC(=O)N(CCN)CCC(=O)NCCC(=O)N(CCC(=O)N(CCN)CCC(=O)NCCC(=O)N(CCC(=O)N(CCN)CCC(=O)NCCC(=O)N(CCC(=O)N(CCN)CCC(=O)NCCC(=O)N(CCC(=O)N(CCN)CCC(=O)N[C@@H](CCCCN)C(N)=O)CC(C)C)CC(C)C)CC(C)C)CC(C)C)CC(C)C,256 µg/mL
12,CC(=O)N(CCC(=O)N(CCC(=O)N(CCCCN)CCC(=O)N[C@@H](CCCCN)C(N)=O)CC(C)C)CC(C)C,> 512 µg/mL
13,CC(=O)N(CCC(=O)N(CCC(=O)N(CCCCN)CCC(=O)N(CCC(=O)N(CCC(=O)N(CCCCN)CCC(=O)N[C@@H](CCCCN)C(N)=O)CC(C)C)CC(C)C)CC(C)C)CC(C)C,> 512 µg/mL
14,CC(=O)N(CCC(=O)N(CCC(=O)N(CCCCN)CCC(=O)N(CCC(=O)N(CCC(=O)N(CCCCN)CCC(=O)N(CCC(=O)N(CCC(=O)N(CCCCN)CCC(=O)N[C@@H](CCCCN)C(N)=O)CC(C)C)CC(C)C)CC(C)C)CC(C)C)CC(C)C)CC(C)C,> 512 µg/mL
15,CC(=O)N(CCC(=O)N(CCC(=O)N(CCN)CCC(=O)N(CCC(=O)N(CCC(=O)N(CCN)CCC(=O)N(CCC(=O)N(CCC(=O)N(CCN)CCC(=O)N[C@@H](CCCCN)C(N)=O)CC(C)C)CC(C)C)CC(C)C)CC(C)C)CC(C)C)CC(C)C,> 512 µg/mL
16,CC(=O)NCCC(=O)N(CCC(=O)N(CCCCN)CCC(=O)NCCC(=O)N(CCC(=O)N(CCCCN)CCC(=O)NCCC(=O)N(CCC(=O)N(CCCCN)CCC(=O)N[C@@H](CCCCN)C(N)=O)CC(C)C)CC(C)C)CC(C)C,512 µg/mL
17,CC(=O)N(CCC(=O)N(CCC(=O)N(CCCN(C)C)CCC(=O)N(CCC(=O)N(CCC(=O)N(CCCN(C)C)CCC(=O)N(CCC(=O)N(CCC(=O)N(CCCN(C)C)CCC(=O)N(CCC(=O)N(CCC(=O)N(CCCN(C)C)CCC(=O)N[C@@H](CCCCN)C(N)=O)CC(C)C)Cc1ccccc1)CC(C)C)Cc1ccccc1)CC(C)C)Cc1ccccc1)CC(C)C)Cc1ccccc1,128 µg/mL
18,CC(=O)N(CCC(=O)N(CCC(=O)N(CCCN(C)C)CCC(=O)N(CCC(=O)N(CCC(=O)N(CCCN(C)C)CCC(=O)N(CCC(=O)N(CCC(=O)N(CCCN(C)C)CCC(=O)N(CCC(=O)N(CCC(=O)N(CCCN(C)C)CCC(=O)N(CCC(=O)N(CCC(=O)N(CCCN(C)C)CCC(=O)N[C@@H](CCCCN)C(N)=O)CC(C)C)Cc1ccccc1)CC(C)C)Cc1ccccc1)CC(C)C)Cc1ccccc1)CC(C)C)Cc1ccccc1)CC(C)C)Cc1ccccc1,128 µg/mL
19,CC(=O)NCCC(=O)N(CCC(=O)N(CCCN(C)C)CCC(=O)NCCC(=O)N(CCC(=O)N(CCCN(C)C)CCC(=O)NCCC(=O)N(CCC(=O)N(CCCN(C)C)CCC(=O)NCCC(=O)N(CCC(=O)N(CCCN(C)C)CCC(=O)NCCC(=O)N(CCC(=O)N(CCCN(C)C)CCC(=O)N[C@@H](CCCCN)C(N)=O)CC(C)C)CC(C)C)CC(C)C)CC(C)C)CC(C)C,> 512 µg/mL
20,CC(=O)NCCC(=O)N(CCC(=O)N(CCN)CCC(=O)NCCC(=O)N(CCC(=O)N(CCN)CCC(=O)NCCC(=O)N(CCC(=O)N(CCN)CCC(=O)NCCC(=O)N(CCC(=O)N(CCN)CCC(=O)NCCC(=O)N(CCC(=O)N(CCN)CCC(=O)NCCC(=O)N(CCC(=O)N(CCN)CCC(=O)NCCC(=O)N(CCC(=O)N(CCN)CCC(=O)NCCC(=O)N(CCC(=O)N(CCN)CCC(=O)N[C@@H](CCCCN)C(N)=O)CC(C)C)CC(C)C)CC(C)C)CC(C)C)CC(C)C)CC(C)C)CC(C)C)CC(C)C,256 µg/mL
21,CC(=O)NCCC(=O)N(CCC(=O)N(CCCN(C)C)CCC(=O)NCCC(=O)N(CCC(=O)N(CCCN(C)C)CCC(=O)NCCC(=O)N(CCC(=O)N(CCCN(C)C)CCC(=O)NCCC(=O)N(CCC(=O)N(CCCN(C)C)CCC(=O)NCCC(=O)N(CCC(=O)N(CCCN(C)C)CCC(=O)NCCC(=O)N(CCC(=O)N(CCCN(C)C)CCC(=O)NCCC(=O)N(CCC(=O)N(CCCN(C)C)CCC(=O)N[C@@H](CCCCN)C(N)=O)CC(C)C)CC(C)C)CC(C)C)CC(C)C)CC(C)C)CC(C)C)CC(C)C,> 512 µg/mL

# Source: ChEMBL document CHEMBL1139655, “Antimicrobial beta-peptoids by a block synthesis approach” (2006)
